# Published values of several laboratories.
# Lines come from different studies, so protocols differ.
# Read-out: cell growth or viability
SMILES,cell line,technique,time,IC50
CN(C)CCCOc1cc(NC(=O)c2cc(Cl)cc(C(=O)Nc3cc(OCCCN(C)C)c4ccccc4n3)n2)nc2ccccc12,U2OS,ATP luminescence,72 h,1.8 µM
CC(C)C[C@H](NC(=O)[C@H](Cc1ccccc1)NC(=O)c1cnccn1)B(O)O,RL95-2,ATP luminescence,,0.012 µM
COC(=O)C(C)n1c(C=O)ccc1CO (stereo not shown),Hepa-1c1c7,crystal violet,48 h,> 100 µM
CC[C@@H](C)[C@H](N)C(=O)N1Cc2ccccc2C1,SKM-1,ATP luminescence,48 h,0.181 µM
CC1=CC(C)(C)N(Cc2ccccc2)c2ccc(O)cc21,PLC5,MTT,72 h,11 µM
COc1ccc(O)c(/C=N/c2nc(SC)nn2-c2ccc(C(=O)O)cc2)c1,RPE-1,MTT,,35.2 µM
COc1cc(OC)c2c(=O)cc(-c3ccc(N(C)C)cc3)oc2c1-c1c(OC)cc(OC)c2c(=O)cc(-c3ccc(N(C)C)cc3)oc12,HeLa,MTT,48 h,43.8 µM
NCCCOc1cc(NC(=O)c2cc(OCc3c[nH]nn3)cc(C(=O)Nc3cc(OCCCN)c4ccccc4n3)n2)nc2ccccc12,U2OS,ATP luminescence,72 h,> 40 µM
Cc1cc(NC(=O)c2cccc3cc(-c4cccc5[nH]nc(N)c45)ccc23)ccc1F,mouse BMDM,CCK-8,72 h,0.093 µM
COc1cc(/C=N/c2nc(SC)nn2-c2ccc(C(=O)O)cc2)ccc1O,RPE-1,MTT,,29.8 µM
NCCCOc1cc(NC(=O)c2cccc(C(=O)Nc3cc(OCCCN)c4ccccc4n3)n2)nc2ccccc12,U2OS,ATP luminescence,72 h,1.5 µM
CSc1nc(/N=C/c2cc(Br)ccc2O)n(-c2ccc(C(=O)O)cc2)n1,RPE-1,MTT,,37.6 µM
COc1cc(Nc2nccc(-c3cnn4nc(OC)ccc34)n2)cc(C(F)(F)F)c1,RL95-2,ATP luminescence,,1 µM
O=C(Nc1cc(OCCN2CCCC2)c2ccccc2n1)c1cc(Cl)cc(C(=O)Nc2cc(OCCN3CCCC3)c3ccccc3n2)n1,U2OS,ATP luminescence,72 h,2.3 µM
CSc1nc(NC(=S)NCCc2ccccc2)n(-c2ccc(C(=O)O)cc2)n1,RPE-1,MTT,,28.3 µM
C#CCOc1cc(C(=O)Nc2cc(OCCN)c3ccccc3n2)nc(C(=O)Nc2cc(OCCN)c3ccccc3n2)c1,U2OS,ATP luminescence,72 h,4.9 µM
CC(C)[C@H](N)C(=O)N1CCC[C@H]1B(O)O,HEL,ATP luminescence,48 h,> 60 µM
CSc1nc(N)n(-c2ccc(C(=O)O)cc2)n1,RPE-1,MTT,,41.8 µM
NCCCOc1cc(NC(=O)c2cc(Cl)cc(C(=O)Nc3cc(OCCCN)c4ccccc4n3)n2)nc2ccccc12,U2OS,ATP luminescence,72 h,0.3 µM
CN1c2ccccc2C(=O)N2[C@H](C(=O)Nc3ccc(/C=C/C(=O)NO)cc3)Cc3c([nH]c4ccccc34)[C@@H]12,HEL,,,0.34 µM
COc1ccc(O)c(/C=N/c2nc(Oc3ccccc3)nn2-c2ccc(C(=O)O)cc2)c1,RPE-1,MTT,,33.1 µM
NCCOc1cc(C(=O)Nc2cc(OCCN3CCCC3)c3ccccc3n2)nc(C(=O)Nc2cc(OCCN3CCCC3)c3ccccc3n2)c1,U2OS,ATP luminescence,72 h,0.2 µM
N[C@@H](CC(=O)N1CCN(C(c2ccc(F)cc2)c2ccc(F)cc2)CC1)C(=O)N1Cc2ccccc2C1,SKM-1,ATP luminescence,48 h,0.346 µM
NCCOc1cc(C(=O)Nc2cc(OCCN)c3ccccc3n2)nc(C(=O)Nc2cc(OCCN)c3ccccc3n2)c1,U2OS,ATP luminescence,72 h,16.8 µM
CSc1nc(/N=C/c2cc(C)ccc2O)n(-c2ccc(C(=O)O)cc2)n1,RPE-1,MTT,,36 µM
COc1cc(-c2ncn(/C=C\C(=O)OC(C)C)n2)cc(C(F)(F)F)c1,NB-4,,72 h,0.169 µM
CSc1nc(/N=C/c2ccc(O)cc2)n(-c2ccc(C(=O)O)cc2)n1,RPE-1,MTT,,39.1 µM
COc1nc(OCc2cccc(-c3ccccc3)c2C)ccc1CNCCNC(C)=O,HCT-8,MTT,,3.9 µM
